# Results published in the RNAGym collection of RNA variant scans (doi:10.1126/science.aae0568).
# This sample holds only a part of the variants without activity.
# B1: tRNA (parent)
# chain: GUUCCGUUGGCGUAAUGGUAACGCGUCUCCCUCCUAAGGAGAAGACUGCGGGUUCGAGUCCCGUACGGAACG
# Variants of: B1
# Experiment: yeast fitness relative to wild type (ratio to wild type); higher = fitter; tRNA-Arg(CCU), competitive growth, 37 C, YPD
# Outline: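 The tRNA-Arg(CCU) gene variants were made by chemical synthesis with a 3% per-site mutation rate at 69 sites and inserted at the native genomic locus of Saccharomyces cerevisiae. After pooling, the strains were competed in YPD at 37°C for 24 hours in six parallel replicates. Gene amplicons from the start population and each end population were read by 100-nucleotide paired-end sequencing, and Darwinian fitness relative to wild type was taken from genotype frequency changes. Genotypes needed ≥ 100 starting reads, and estimates < 0.5 were set to 0.5.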
row,Variant,yeast fitness
1,G10C A15C A21C,≤ 0.5
2,G10C C33G C46G C62G,≤ 0.5
3,G10C C11G C55G C62U,0.62
4,G10C C29U A43G U53G G63A,0.527
5,G10C C34A C55U,≤ 0.5
6,G10C C11G C22U C34G A69C,0.589
7,G10C C29U C31U A45C,0.623
8,G10C C34A,0.504
9,G10C A15G G58C,0.559
10,G10C C11A A37C C49G C62U,≤ 0.5
11,G10C A14U U19A C22U C66U,≤ 0.5
12,G10C C49A C62U,≤ 0.5
13,G10C G12A U28C C61G C66U,≤ 0.5
14,G10C C11G A21U A45C G52C A57G,≤ 0.5
15,G10C A14U U19A C22U G68A,≤ 0.5
16,G10C C11G C24G,0.577
17,G10C A15U,0.691
18,G10C C31A,0.577
19,G10C A14G C22U A37G A40U C46A U54C,≤ 0.5
20,G10C G12C G17U G39A C61U A69C,≤ 0.5
21,G10C C24A C46U,≤ 0.5
22,G10A U47C C62U,0.566
23,G10C A43G G52C C62U G63A,0.531
24,G10C C27G A42C,≤ 0.5

row,Variant,yeast fitness
1,G10A U54C,0.643
2,G10A U54A,0.698
3,G10C A43C U53A,≤ 0.5
4,G10C C24G C49U C66U,≤ 0.5
5,G10C C30U C31A,≤ 0.5
6,G10C A21G C30A G38C C46U,0.681
7,G10C C11G C24G G48C,≤ 0.5
8,G10C A21U C22G G67C,0.765
9,G10C C27U A65C,0.552
10,G10C A20U C22A,≤ 0.5
11,G10C C31G A65U,≤ 0.5
12,G10C A14U A20U C31A C55G G56C,≤ 0.5
13,G10C A15G C31A C33U A40C G44C G48U C49G,≤ 0.5
14,G10C A14U U19A C22U U47C,≤ 0.5
15,G10C A20U G41U A57U,≤ 0.5
16,G10C A20G C24U G38C,0.561
17,G10C U13C G18C C27U C33G C55U U64A G68C A70U,0.593
18,G10C A45U U53G,≤ 0.5
19,G10C A14G C24A A70U,≤ 0.5
20,G10C G12C C55A,≤ 0.5
21,G10C A14U U19A C22U,0.505
22,G10C A15G U35A G44A A69U,≤ 0.5
23,G10C C29A A40U C62G,≤ 0.5
24,G10C C60U,≤ 0.5

row,Variant,yeast fitness
1,G10C C60A,0.583
2,G10C C22U A42U C60G,≤ 0.5
3,G10C A36C A57C,≤ 0.5
4,G10C U13A A14G A20G C22A C24G U32G,≤ 0.5
5,G10C A15U C29G C46U G51C,≤ 0.5
6,G10C C24G C55A,≤ 0.5
7,G10C C22U G52A,≤ 0.5
8,G10C C61G,0.656
9,G10C C61U,0.792
10,G10C A14U G25A C27U U53C A70G,0.536
11,G10C C27G U54C C61G,≤ 0.5
12,G10C C46A A69U,0.615
13,G10C G23A G52C C62U,0.55
14,G10C C34A A40G,0.631
15,G10C G12A A45C,0.539
16,G10C C46G,0.708
17,G10C A14U G56A,≤ 0.5
18,G10C C11U C49A,0.562
19,G10C A21C C27A C34A C49G A65G,≤ 0.5
20,G10C C31U A57C C62A,≤ 0.5
21,G10C G44A,0.699
22,G10C C30G A43U G68U,≤ 0.5
23,G10C G12A G25C A37G,≤ 0.5
24,G10C G12C C46G C55U G67C,≤ 0.5

row,Variant,yeast fitness
1,G10C A14U C29G,0.584
2,G10C C31G A45U G68C,≤ 0.5
3,G10C C22U A65C,≤ 0.5
4,G10C A15G C61A,≤ 0.5
5,G10A U64C A69U,0.542
6,G10C G67U,0.689
7,G10A U28C C61U C66G,≤ 0.5
8,G10A U35G A37U U47C G56C U64C A69C,≤ 0.5
9,G10A U54A C55G,≤ 0.5
10,G10C C22A C24G A70C,0.531
11,G10C A57G A65U,≤ 0.5
12,G10A U26A C27U C29A A65G G68C,0.563
13,G10C C22A C24G U53A G56C C62U,≤ 0.5
14,G10A U26A G63A C66U,≤ 0.5
15,G10C C22U C24A U28C A45G,≤ 0.5
16,G10C C11G A45U,≤ 0.5
17,G10C A37G G52A C55G,0.567
18,G10C C22A C24G A65U,≤ 0.5
19,G10C C24U C61G C66U A69U,≤ 0.5
20,G10A U54C C61G,≤ 0.5
21,G10C C11U C30G G48A U54A,0.693
22,G10C C27G C61G,≤ 0.5
23,G10C A70C,0.689
24,G10C C66U,0.577

row,Variant,yeast fitness
1,G10A U53A G58A G68U,≤ 0.5
2,G10C C24U U64C,≤ 0.5
3,G10C C34G A40G,≤ 0.5
4,G10C C30G,0.507
5,G10C C30A,0.815
6,G10C C30U,0.733
7,G10C C31G U32C A36U A57U C60G,≤ 0.5
8,G10C A40U,0.635
9,G10C C29A A37G U64C,≤ 0.5
10,G10C G41A C66U,≤ 0.5
11,G10A U59C G68C,≤ 0.5
12,G10C A14G A36U,≤ 0.5
13,G10C A69U,0.661
14,G10A U32C G63A,≤ 0.5
15,G10C G12C C33U U35G C49G,≤ 0.5
16,G10A U53G C60A G68U A69C,≤ 0.5
17,G10C C49U A69C,0.575
18,G10C A15U A37U A45C G52C,0.606
19,G10C C29A C31U G68C,≤ 0.5
20,G10C U13A A43U C61A A70C,≤ 0.5
21,G10C A20G C66U,≤ 0.5
22,G10A U35A A37G A43U A45C,≤ 0.5
23,G10C A14U C62U A69C,≤ 0.5
24,G10C A14U G25A C27U U53C,≤ 0.5

row,Variant,yeast fitness
1,G10C C27G A42C C66U,0.534
2,G10C G25A U26C C46G,≤ 0.5
3,G10C C29U C49G G63C,≤ 0.5
4,G10C U13A C31A C55U,≤ 0.5
5,G10A U35C A42C A43C,≤ 0.5
6,G10C C60A C62A,0.529
7,G10C G56A A70C,0.554
8,G10C G12C C49U G56C,≤ 0.5
9,G10C G44C G51C,≤ 0.5
10,G10C A45C,0.626
11,G10C C27A,0.593
12,G10C C11A,0.6
13,G10C C46G U54C,≤ 0.5
14,G10A U32G C66A,≤ 0.5
15,G10C C34G U54C G67U,≤ 0.5
16,G10C G23A A45C U54C,0.58
17,G10C A20U C60G,0.587
18,G10C A20G A21C C27A C49U U54A A70C,0.653
19,G10C C22G C29A G41A C46U A65C,≤ 0.5
20,G10C A14U C22U C24G U35C G56C U64A,≤ 0.5
21,G10C C33G A40U,0.579
22,G10A U35A A57C,≤ 0.5
23,G10C A20G U26C C46U,≤ 0.5
24,G10C G58C,0.722

row,Variant,yeast fitness
1,G10C G58A,0.553
2,G10C G58U,≤ 0.5
3,G10C U13C G18C C27U C33G A37G C55U U64A G68C A70U,≤ 0.5
4,G10C C30G U59G C66A,≤ 0.5
5,G10C G44C U47C G52A U53C C61U,≤ 0.5
6,G10C C24G C27U C33U G50C G68A,≤ 0.5
7,G10A U35G A37U U47C A70G,≤ 0.5
8,G10C A14C G18A,≤ 0.5
9,G10C C11U C30G G48A U54A G68U,≤ 0.5
10,G10C G50A U59A G67U,≤ 0.5
11,G10C G18C C24U C66U,≤ 0.5
12,G10C C29G A70C,≤ 0.5
13,G10C A14C A15G U64G,≤ 0.5
14,G10C U13C G18C C27U C33G C46A C55U U64A G68C A70U,≤ 0.5
15,G10C C29A A40U C55G,≤ 0.5
16,G10C C29U A69C,≤ 0.5
17,G10C G12A U16A C30U,≤ 0.5
18,G10C G12C G39A G50A A69U,≤ 0.5
19,G10A U35A G52C C66U,≤ 0.5
20,G10C C34G A42U A70C,≤ 0.5
21,G10C C55A C61U A65C G68A,≤ 0.5
22,G10C C33G A36C U64A A65C,≤ 0.5
23,G10C C33G U53C C55U A70G,≤ 0.5
